# Data taken from ChEMBL document CHEMBL5107959, “Structure-activity relationships of valine, tert-leucine, and phenylalanine amino acid-derived synthetic cannabinoid receptor agonists related to ADB-BUTINACA, APP-BUTINACA, and ADB-P7AICA” (RSC Med Chem, 2022).
# Key:
# Cannabinoid receptor 2 [1] = molecular target: T1, Cannabinoid receptor 2 (Homo sapiens, UniProt P34972); assay: Agonist activity at human CB2 receptor expressed in mouse AtT20 cells incubated for 60 mins by FLIPR membrane potential assay; format: functional, cell-based
# Cannabinoid receptor 2 [2] = molecular target: T1, Cannabinoid receptor 2; assay: Displacement of [3H]-CP55940 from N-terminal 3HA-tagged human CB2 receptor expressed in human HEK293-EBNA cells incubated for 60 mins by radioligand competitive binding assay based liquid scintillation counter; format: cell-based
# Cannabinoid receptor 2 [3] = molecular target: T1, Cannabinoid receptor 2; assay: Agonist activity at CB2 receptor (unknown origin) expressed in human HEK293T cells co-expressing beta-arrestin2 assessed as beta-arrestin2 recruitment by measuring maximal luminescence using furimazine as substrate at 100 uM by Nano-Glo live cell reagent assay relative to CP55940; format: functional, cell-based; conditions: filed as agonist
# In short: (§1)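 βarr2 recruitment by NanoBiT split-luciferase complementation in HEK293T stably expressing CB1-βarr2 or CB2-βarr2. Cells seeded on poly-D-lysine overnight, washed into Opti-MEM. Nano-Glo Live Cell reagent (furimazine) equilibrated 10 min, then compound added and luminescence followed 2 h. […] Value read at highest tested concentration, 100 μM. Duplicates, ≥3 independent experiments.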
# Cannabinoid receptor 1 [4] = molecular target: T2, Cannabinoid receptor 1 (Homo sapiens, UniProt P21554); assay: Agonist activity at CB1 receptor (unknown origin) expressed in human HEK293T cells co-expressing beta-arrestin2 assessed as beta-arrestin2 recruitment using furimazine as substrate by Nano-Glo live cell reagent assay; format: functional, cell-based
# In short: (§2)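 βarr2 recruitment by NanoBiT split-luciferase complementation in HEK293T stably expressing CB1-βarr2 or CB2-βarr2. Nano-Glo Live Cell reagent (furimazine) equilibrated 10 min before compound, then luminescence monitored continuously 2 h. Stocks in methanol, diluted in MeOH/Opti-MEM. EC50 from four-parameter logistic fit. Duplicates in ≥3 independent experiments.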
# Cannabinoid receptor 2 [5] = molecular target: T1, Cannabinoid receptor 2; assay: Agonist activity at CB2 receptor (unknown origin) expressed in human HEK293T cells co-expressing beta-arrestin2 assessed as beta-arrestin2 recruitment using furimazine as substrate by Nano-Glo live cell reagent assay; format: functional, cell-based; in short: as §2
# Cannabinoid receptor 1 [6] = molecular target: T2, Cannabinoid receptor 1; assay: Displacement of [3H]-CP55940 from human CB1 receptor expressed in human HEK293-EBNA cells incubated for 60 mins by radioligand competitive binding assay based liquid scintillation counter; format: cell-based
# Cannabinoid receptor 2 [7] = molecular target: T1, Cannabinoid receptor 2; assay: Agonist activity at human CB2 receptor expressed in mouse AtT20 cells assessed as maximal agonist effect by measuring fluorescence at 10 uM incubated for 60 mins by FLIPR membrane potential assay relative to CP55940; format: functional, cell-based; conditions: filed as agonist
# In short: (§3)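 AtT20 FlpIn cells stably expressing human CB1 or CB2, plated overnight in L-15 with 1% FBS. Loaded 60 min at 37 °C with FLIPR blue membrane potential dye, pH 7.4 buffer. Fluorescence (ex 530/em 565 nm) read every 2 s; 2 min baseline, then drug added. Change in fluorescence versus baseline minus vehicle (DMSO 0.1%/BSA 0.01% final), normalised to 1 μM CP55,940. Response taken at 10 μM where <50% change.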
# Cannabinoid receptor 1 [8] = molecular target: T2, Cannabinoid receptor 1; assay: Agonist activity at human CB1 receptor expressed in mouse AtT20 cells assessed as maximal agonist effect by measuring fluorescence at 10 uM incubated for 60 mins by FLIPR membrane potential assay relative to CP55940; format: functional, cell-based; in short: as §3
# Cannabinoid receptor 1 [9] = molecular target: T2, Cannabinoid receptor 1; assay: Agonist activity at CB1 receptor (unknown origin) expressed in human HEK293T cells co-expressing beta-arrestin2 assessed as beta-arrestin2 recruitment by measuring maximal luminescence using furimazine as substrate at 100 uM by Nano-Glo live cell reagent assay relative to CP55940; format: functional, cell-based; in short: as §1
# Cannabinoid receptor 1 [10] = molecular target: T2, Cannabinoid receptor 1; assay: Agonist activity at human CB1 receptor expressed in mouse AtT20 cells incubated for 60 mins by FLIPR membrane potential assay; format: functional, cell-based
# [11] = Toxicity in C57BL/6J mouse assessed as reduction in body temperature upto 10 mg/kg,ip measured after 2.5 hrs by radio-biotelemetry analysis; format: organism-based; conditions: in vivo
# In short: (§4)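 Male C57BL/6J mice (four per cohort) fitted with intraperitoneal biotelemetry transmitters, 10 days' recovery. Compound in EtOH/polysorbate 80/saline (5:5:90) given i.p. at 10 μL/g after baseline vehicle injection; escalating doses 0.03 to 10 mg/kg, one every three days.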
# Cannabinoid receptor 1 [12] = molecular target: T2, Cannabinoid receptor 1; assay: Agonist activity at human CB1 receptor expressed in mouse AtT20 cells at 10 uM incubated for 60 mins by FLIPR membrane potential assay; format: functional, cell-based; in short: as §3
# [13] = Toxicity in C57BL/6J mouse assessed as reduction in body temperature at 0.1 mg/kg,ip measured after 2.5 hrs by radio-biotelemetry analysis; format: organism-based; conditions: in vivo; in short: as §4
# [14] = Toxicity in C57BL/6J mouse assessed as reduction in body temperature at 10 mg/kg,ip measured after 2.5 hrs by radio-biotelemetry analysis; format: organism-based; conditions: in vivo; in short: as §4
# T2 sequence (P21554 whole entry): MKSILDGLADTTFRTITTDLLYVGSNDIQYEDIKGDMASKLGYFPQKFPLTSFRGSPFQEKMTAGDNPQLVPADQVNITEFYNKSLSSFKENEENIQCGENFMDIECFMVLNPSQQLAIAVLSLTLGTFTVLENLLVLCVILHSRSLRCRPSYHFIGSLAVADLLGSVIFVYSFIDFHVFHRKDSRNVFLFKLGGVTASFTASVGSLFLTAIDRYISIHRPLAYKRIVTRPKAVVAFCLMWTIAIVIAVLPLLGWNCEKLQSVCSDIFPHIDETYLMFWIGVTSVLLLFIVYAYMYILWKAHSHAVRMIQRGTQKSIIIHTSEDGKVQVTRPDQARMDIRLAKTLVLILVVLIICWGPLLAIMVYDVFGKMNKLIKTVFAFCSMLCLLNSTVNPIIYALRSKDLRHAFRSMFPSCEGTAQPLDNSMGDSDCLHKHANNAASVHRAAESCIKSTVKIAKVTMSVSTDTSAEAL
# T1 sequence (P34972 whole entry): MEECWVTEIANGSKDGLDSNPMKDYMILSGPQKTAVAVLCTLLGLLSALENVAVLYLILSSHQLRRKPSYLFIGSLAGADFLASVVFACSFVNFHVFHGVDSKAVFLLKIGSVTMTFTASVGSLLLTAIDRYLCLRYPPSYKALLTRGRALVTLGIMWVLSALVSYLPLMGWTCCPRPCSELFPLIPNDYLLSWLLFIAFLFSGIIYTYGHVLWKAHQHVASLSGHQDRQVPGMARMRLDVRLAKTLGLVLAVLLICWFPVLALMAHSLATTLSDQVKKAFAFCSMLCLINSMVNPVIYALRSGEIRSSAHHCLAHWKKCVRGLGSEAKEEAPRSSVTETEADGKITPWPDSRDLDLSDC
SMILES,EC50 (Cannabinoid receptor 2 [1]) [nM],Ki (Cannabinoid receptor 2 [2]) [nM],Emax (Cannabinoid receptor 2 [3]) [%],EC50 (Cannabinoid receptor 1 [4]; read-out: EC50) [nM],EC50 (Cannabinoid receptor 2 [5]) [nM],Ki (Cannabinoid receptor 1 [6]) [nM],Emax (Cannabinoid receptor 2 [7]) [%],Emax (Cannabinoid receptor 1 [8]; filed as agonist) [%],Emax (Cannabinoid receptor 1 [9]; filed as agonist) [%],EC50 (Cannabinoid receptor 1 [10]) [nM],Activity [11],Activity (Cannabinoid receptor 1 [12]) [%],Emax (Cannabinoid receptor 1 [8]) [%],Emax (Cannabinoid receptor 1 [9]) [%],Activity [13],Activity [14],EC50 (Cannabinoid receptor 1 [4]; read-out: pEC50 (converted)) [nM]
CCCCn1nc(C(=O)N[C@@H](Cc2ccccc2)C(N)=O)c2ccccc21,6.8,39.8,71,1170,17,25.1,99,95,216,161,Toxic,,,,,,
CCCCCn1cc(C(=O)N[C@@H](Cc2ccccc2)C(N)=O)c2cccnc21,381,794,52,> 100000,766,437,78,,,,,< 50,30,6,,,
CCCCn1cc(C(=O)N[C@@H](Cc2ccccc2)C(N)=O)c2ccccc21,40,148,76,15500,209,307,92,93,50,5100,,,,,,,
CCCCn1nc(C(=O)N[C@H](C(N)=O)C(C)(C)C)c2ccccc21,4.1,0.912,83,19,1.79,0.299,101,113,728,0.67,,,,,Toxic,,
CCCCCn1cc(C(=O)N[C@H](C(N)=O)C(C)(C)C)c2cccnc21,7.1,20.4,102,147,22.2,3.94,108,,544,5.8,,,,,,Non-Toxic,
CCCCn1cc(C(=O)N[C@H](C(N)=O)C(C)(C)C)c2cccnc21,21,40.7,85,2890,120,15.5,103,117,406,88,,,,,,,
CCCCn1cc(C(=O)N[C@H](C(N)=O)C(C)C)c2cccnc21,202,891,88,> 60800,4620,501,100,104,44,1490,,,,,,,
CCCCn1cc(C(=O)N[C@H](C(N)=O)C(C)(C)C)c2ccccc21,6,1.32,92,139,4.44,1.34,103,115,756,6,,,,,,,
CCCCn1cc(C(=O)N[C@@H](Cc2ccccc2)C(N)=O)c2cccnc21,319,2190,53,> 1050,3630,538,79,,,,,< 50,19,< 5,,,1050
CCCCCn1cc(C(=O)c2cccc3ccccc23)c2ccccc21,22,9.55,58,35.5,7.3,2.56,87,116,310,18,,,,,,,
CCCCCn1cc(C(=O)N[C@H](C(N)=O)C(C)C)c2cccnc21,47,251,70,4150,694,49.5,93,112,278,101,,,,,,,
CCCCn1nc(C(=O)N[C@H](C(N)=O)C(C)C)c2ccccc21,4.2,6.46,91,187,13.7,1.18,103,114,622,7.4,,,,,,,
CCCCn1cc(C(=O)N[C@H](C(N)=O)C(C)C)c2ccccc21,28,77.6,94,3300,283,12.2,106,107,390,53,,,,,,,
